ChEMBL document CHEMBL3627612, “Hirsutinolide Series Inhibit Stat3 Activity, Alter GCN1, MAP1B, Hsp105, G6PD, Vimentin, TrxR1, and Importin α-2 Expression, and Induce Antitumor Effects against Human Glioma” (J Med Chem, 2015)
pIC50: −log10 of the molar value. Active and inactive are the calls of the source. The rule behind the calls is not given here.

Legend:
MCF7 = assay: Antiproliferative activity against human MCF7 cells for 72 hrs by cyquant assay; type: functional, cell-based; conditions: MCF7, 72 h
Summary of the method: (§1)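 CyQuant proliferation assay after 72 h compound exposure of cultured cells; relative viability normalized to DMSO-treated control; IC50 values derived. Glioma lines grown in RPMI or DMEM with 10% FBS and 1% nonessential amino acids.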

[1] = Antiproliferative activity against human U251MG cells at 5 uM for 72 hrs by cyquant assay; type: functional; conditions: U-251, 72 h; summary of the method: as §1
SF-295 [2] = assay: Antiproliferative activity against human SF295 cells at 5 uM for 72 hrs by cyquant assay; type: functional, cell-based
[3] = Cytotoxicity against mouse NIH/3T3 cells at 5uM after 72 hrs by cyquant cells; type: cell-based; conditions: nih3t3, 72 h; summary of the method: as §1
U-251 [4] = assay: Anticlonogenic activity against human U251MG cells for 72 hrs measured after 2 weeks by crystal-violet staining based assay; type: functional, cell-based
Summary of the method: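 Single-cell seeding at 250 cells per well; cells treated once the next day for 72 h with 0–5 μM compound, then grown until large colonies were visible (NIH3T3 1 week, MDA-MB-231 and U251MG 2 weeks, MCF-7 4 weeks). Colonies stained with crystal violet for 4 h, imaged and counted.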

SF-295 [5] = assay: Anticlonogenic activity against human SF295 cells for 72 hrs by crystal-violet staining based assay; type: functional, cell-based
U-251 [6] = assay: Inhibition of cell migration in human U251MG cells at 5 uM after 19 hrs by wound healing assay; type: functional, cell-based
Summary of the method: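 Scratch assay: sub-confluent U251MG monolayers wounded with pipette tips, treated once with 0–5 μM compound or DMSO, allowed to migrate into the denuded area over 19 h. Imaged at 10× on an inverted microscope.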

Glioma cell = assay: Effect on cell morphology in human Glioma (G22) patient derived xenograft cells assessed as cell disaggregation of spheroids at 5 uM for 24 hrs measured after 48 to 96 hrs by inverted fluorescence microscope analysis in presence of matrigel; type: functional
Summary of the method: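 G22 patient-derived xenograft glioma cells seeded at 1,000 cells/well in ultra-low-binding round-bottom wells, grown 48 h into 3D spheroids, then treated once with 5 μM compound or DMSO; matrigel added after 24 h. Spheroids imaged at 5× magnification on an inverted fluorescence microscope every 24 h for up to 120 h.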

[7] = molecular target: Signal transducer and activator of transcription 3 (Mus musculus) (UniProt P42227); assay: Inhibition of Stat3 dimer DNA binding activity in EGF-stimulated mouse NIH3T3 nuclear extract expressing human EGFR assessed as residual activity at 5 uM preincubated for 30 mins followed by addition of radiolabeled probe hSIE for 30 mins by EMSA
[8] = molecular target: T1, Signal transducer and activator of transcription 3 (Homo sapiens, UniProt P40763); assay: Inhibition of Stat3 activity in human U251MG cells assessed as phosphorylated Stat3 level after 2 hrs by immunoblot analysis; type: cell-based; conditions: U-251
Summary of the method: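 U251MG cells treated with 5 μM compound for 0–24 h, or with 0–5 μM for 2 h. Whole-cell lysates immunoblotted for pStat3, Stat3, GAPDH. Control was 0.025% DMSO-treated cells.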

[9] = molecular target: T1, Signal transducer and activator of transcription 3; assay: Inhibition of Stat3 activity in human glioma (G22) patient-derived mouse xenograft cells assessed as phosphorylated Stat3 level at 5 uM after 24 hrs by immunoblot analysis
Summary of the method: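 Cultured G22 glioma patient-derived mouse xenograft cells (DMEM, 5–10% heat-inactivated FBS) treated with 5 μM compound for 0–24 h. Whole-cell lysates immunoblotted for pStat3, Stat3, GAPDH.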

[10] = molecular target: T2, Signal transducer and activator of transcription 1 (Mus musculus) (UniProt P42225); assay: Modulation of EGF-induced Stat1 phosphorylation in mouse NIH3T3 cells expressing human EGFR at 5 uM preincubated for 3 hrs followed by stimulation with 1 ug/ml EGF for 12 mins by immunoblot analysis; type: cell-based
T2 sequence (whole entry): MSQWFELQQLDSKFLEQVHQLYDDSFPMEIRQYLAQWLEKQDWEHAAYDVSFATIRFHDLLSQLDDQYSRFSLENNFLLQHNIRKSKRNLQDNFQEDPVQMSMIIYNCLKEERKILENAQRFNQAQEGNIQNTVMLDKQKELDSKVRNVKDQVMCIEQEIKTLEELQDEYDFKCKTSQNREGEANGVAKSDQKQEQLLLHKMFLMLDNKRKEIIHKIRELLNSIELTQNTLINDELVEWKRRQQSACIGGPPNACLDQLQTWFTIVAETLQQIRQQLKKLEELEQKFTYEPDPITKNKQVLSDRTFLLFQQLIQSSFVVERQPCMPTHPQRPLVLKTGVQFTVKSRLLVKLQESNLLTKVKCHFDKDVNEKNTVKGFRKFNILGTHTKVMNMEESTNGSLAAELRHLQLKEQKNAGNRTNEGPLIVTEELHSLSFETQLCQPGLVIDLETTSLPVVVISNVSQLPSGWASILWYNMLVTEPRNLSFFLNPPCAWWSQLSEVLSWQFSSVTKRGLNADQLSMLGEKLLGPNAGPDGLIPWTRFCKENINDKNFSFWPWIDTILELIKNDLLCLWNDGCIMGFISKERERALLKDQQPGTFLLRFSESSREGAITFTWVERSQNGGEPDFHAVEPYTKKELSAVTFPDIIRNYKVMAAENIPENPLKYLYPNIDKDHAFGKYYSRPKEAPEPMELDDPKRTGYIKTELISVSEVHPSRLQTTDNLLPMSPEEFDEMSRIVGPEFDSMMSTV
Summary of the method: (§2)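 Whole-cell lysates of equal total protein from NIH3T3/hEGFR fibroblasts, pretreated with or without 5 μM compound (control 0.025% DMSO) for 3 h, then stimulated with 1 μg/ml EGF for 12 min. SDS-PAGE immunoblotting for pStat1/Stat1 and pStat5/Stat5 with β-actin or GAPDH loading controls. Representative of 2–4 independent determinations.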

NIH3T3 = assay: Modulation of EGF-induced Stat5 phosphorylation in mouse NIH3T3 cells expressing human EGFR at 5 uM preincubated for 3 hrs followed by stimulation with 1 ug/ml EGF for 12 mins by immunoblot analysis; type: cell-based; summary of the method: as §2
[11] = molecular target: Mitogen-activated protein kinase 1 and 3 (ERK2 and ERK1) (Mus musculus) (UniProt P63085+Q63844); assay: Modulation of EGF-induced Erk1/2 phosphorylation in mouse NIH3T3 cells expressing human EGFR at 5 uM preincubated for 3 hrs followed by stimulation with 1 ug/ml EGF for 12 mins by immunoblot analysis; type: cell-based
Summary of the method: (§3)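 NIH3T3/hEGFR fibroblasts pretreated with or without 5 μM compound for 3 h, then stimulated with 1 μg/ml EGF for 12 min. Whole-cell lysates of equal total protein immunoblotted for phospho and total Stat3, Stat1, Stat5, Erk1/2. Controls were 0.025% DMSO-treated cells. Representative of 2–4 independent determinations.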

[12] = molecular target: Signal transducer and activator of transcription 3 (Mus musculus) (UniProt P42227); assay: Inhibition of EGF-induced Stat3 phosphorylation in mouse NIH3T3 cells expressing human EGFR at 5 uM preincubated for 3 hrs followed by stimulation with 1 ug/ml EGF for 12 mins by immunoblot analysis; type: cell-based; summary of the method: as §3
[13] = molecular target: T1, Signal transducer and activator of transcription 3; assay: Inhibition of orthovandate-induced Stat3 phosphorylation in human U251MG cells at 5 uM for 3 hrs by immunoblot analysis in presence of 10 to 300 uM orthovandate; type: cell-based; conditions: U-251
Summary of the method: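 U251MG cells treated with 5 μM compound for 3 h without or with 10–300 μM Na3VO4. Whole-cell lysates of equal total protein immunoblotted for pStat3 and Stat3. Controls were 0.025% DMSO. Representative of 2–4 determinations.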

[14] = Antiproliferative activity against human U373MG cells for 72 hrs by cyquant assay; type: functional, cell-based, U-373MG ATCC; conditions: U373 MG; summary of the method: as §1

Chain of Mitogen-activated protein kinase 1 and 3 (ERK2 and ERK1) (Mus musculus) (P63085 whole entry, looked up): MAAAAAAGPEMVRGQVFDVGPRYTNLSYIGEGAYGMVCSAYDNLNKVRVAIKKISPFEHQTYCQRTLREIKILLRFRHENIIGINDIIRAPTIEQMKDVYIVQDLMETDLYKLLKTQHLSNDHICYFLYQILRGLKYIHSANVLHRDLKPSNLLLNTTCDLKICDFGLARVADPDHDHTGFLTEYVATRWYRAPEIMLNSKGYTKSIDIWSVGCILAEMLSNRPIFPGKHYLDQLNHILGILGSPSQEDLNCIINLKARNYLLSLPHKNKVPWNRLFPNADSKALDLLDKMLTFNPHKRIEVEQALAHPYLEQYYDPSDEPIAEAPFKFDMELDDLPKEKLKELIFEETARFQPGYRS
Chain of Mitogen-activated protein kinase 1 and 3 (ERK2 and ERK1) (Mus musculus) (Q63844 whole entry, looked up): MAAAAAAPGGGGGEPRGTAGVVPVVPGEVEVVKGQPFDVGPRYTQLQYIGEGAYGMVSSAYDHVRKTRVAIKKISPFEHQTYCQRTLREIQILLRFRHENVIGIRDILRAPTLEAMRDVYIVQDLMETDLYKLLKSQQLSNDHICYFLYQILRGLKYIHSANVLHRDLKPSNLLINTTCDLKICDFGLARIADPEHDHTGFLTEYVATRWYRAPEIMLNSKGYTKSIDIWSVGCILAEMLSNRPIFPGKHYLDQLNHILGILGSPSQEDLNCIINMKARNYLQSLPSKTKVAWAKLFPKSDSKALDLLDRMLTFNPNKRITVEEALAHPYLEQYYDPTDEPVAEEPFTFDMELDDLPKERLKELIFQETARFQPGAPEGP
T1 sequence (P40763 whole entry): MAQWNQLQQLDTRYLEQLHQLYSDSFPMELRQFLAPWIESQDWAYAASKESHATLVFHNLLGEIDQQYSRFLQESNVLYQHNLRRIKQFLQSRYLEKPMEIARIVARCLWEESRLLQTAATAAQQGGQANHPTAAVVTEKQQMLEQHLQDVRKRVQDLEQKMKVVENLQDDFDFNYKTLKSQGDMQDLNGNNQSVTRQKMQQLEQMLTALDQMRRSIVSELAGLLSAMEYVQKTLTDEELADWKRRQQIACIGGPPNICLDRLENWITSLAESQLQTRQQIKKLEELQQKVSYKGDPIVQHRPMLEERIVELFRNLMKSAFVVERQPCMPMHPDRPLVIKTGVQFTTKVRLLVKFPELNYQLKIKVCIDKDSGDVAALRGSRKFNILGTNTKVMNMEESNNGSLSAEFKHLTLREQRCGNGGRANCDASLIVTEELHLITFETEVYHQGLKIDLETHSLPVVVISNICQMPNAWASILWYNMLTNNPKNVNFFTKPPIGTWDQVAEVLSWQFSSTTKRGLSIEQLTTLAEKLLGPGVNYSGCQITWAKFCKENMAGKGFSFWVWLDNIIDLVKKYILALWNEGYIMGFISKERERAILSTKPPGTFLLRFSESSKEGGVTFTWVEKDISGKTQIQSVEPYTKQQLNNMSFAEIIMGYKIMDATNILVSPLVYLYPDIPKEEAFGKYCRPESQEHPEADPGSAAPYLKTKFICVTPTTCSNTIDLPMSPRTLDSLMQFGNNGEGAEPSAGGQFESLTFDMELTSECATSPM
Chain of Signal transducer and activator of transcription 3 (Mus musculus) (P42227 whole entry): as the sequence (P40763 whole entry) above, with E760D counted along it

pIC50 (MCF7) | Activity [7] [%] | inhibition [8] | inhibition [9] | inhibition [10] | inhibition [11] | inhibition [12] | inhibition [13] | SMILES | inhibition at 5 µM [1] [%] | inhibition (SF-295 [2]) | Activity [3] | Activity (U-251 [4]) | Activity (SF-295 [5]) | inhibition (U-251 [6]) | Activity (Glioma cell) | inhibition (NIH3T3) | pIC50 [14]
5.12 | 31 | Dose-dependent effect | inactive | inactive | inactive | Active | Active | C/C=C(\C)C(=O)O[C@H]1C[C@@H](C)[C@]2(OC)CC[C@](C)(/C=C3/OC(=O)C(COC(C)=O)=C31)O2 | 90 | inactive | Toxic | Dose-dependent effect | Dose-dependent effect | Active | Active | inactive | 5.18
5.32 | 8 | Dose-dependent effect | inactive | inactive | inactive | Active | Active | C/C=C(\C)C(=O)OCC1=C2/C(=C\[C@@]3(C)CC[C@](O)(O3)[C@H](C)C[C@@H]2O)OC1=O | 90 | Active | Non-toxic | Dose-dependent effect | Dose-dependent effect | Active | Active | inactive | 5.19
4.97 | 49 | Dose-dependent effect | inactive | inactive | inactive | Active | Active | C/C=C(\C)C(=O)O[C@H]1C[C@@H](C)[C@]2(O)CC[C@](C)(/C=C3/OC(=O)C(COC(C)=O)=C31)O2 | 90 | Active | Toxic | Dose-dependent effect | Dose-dependent effect | Active | Active | inactive | 5.46
